# Results from different studies.
# Target: Receptor-interacting serine/threonine-protein kinase 4 (RIPK4, Homo sapiens, UniProt P57078)
# One construct used (P57078 1-832): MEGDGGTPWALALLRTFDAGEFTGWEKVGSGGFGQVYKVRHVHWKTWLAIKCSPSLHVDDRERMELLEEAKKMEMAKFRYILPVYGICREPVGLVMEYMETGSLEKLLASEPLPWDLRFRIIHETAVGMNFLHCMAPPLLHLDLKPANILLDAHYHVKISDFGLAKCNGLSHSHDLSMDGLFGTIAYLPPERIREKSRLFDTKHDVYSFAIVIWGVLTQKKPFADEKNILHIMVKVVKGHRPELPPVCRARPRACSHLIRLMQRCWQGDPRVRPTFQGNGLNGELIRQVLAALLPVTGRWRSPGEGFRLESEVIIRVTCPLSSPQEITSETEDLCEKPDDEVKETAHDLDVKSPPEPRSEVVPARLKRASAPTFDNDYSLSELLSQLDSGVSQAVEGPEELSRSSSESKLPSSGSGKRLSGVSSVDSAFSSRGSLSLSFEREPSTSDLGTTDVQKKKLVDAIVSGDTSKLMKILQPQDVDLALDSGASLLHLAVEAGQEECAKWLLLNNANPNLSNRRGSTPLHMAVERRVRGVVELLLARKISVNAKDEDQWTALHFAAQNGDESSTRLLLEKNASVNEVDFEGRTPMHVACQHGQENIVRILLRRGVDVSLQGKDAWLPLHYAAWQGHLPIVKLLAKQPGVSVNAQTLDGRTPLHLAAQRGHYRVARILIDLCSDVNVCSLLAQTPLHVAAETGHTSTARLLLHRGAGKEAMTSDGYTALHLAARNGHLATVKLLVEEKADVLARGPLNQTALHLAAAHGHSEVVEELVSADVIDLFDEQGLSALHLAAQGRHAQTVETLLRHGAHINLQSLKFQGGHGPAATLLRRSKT
SMILES,effect on,method,tested at,remaining binding [%]
COc1cnc(Nc2cccc(S(N)(=O)=O)c2)nc1N1CCN(c2ccccc2)CC1,binding,competition with immobilised ligand,1 µM,86
COc1ccc2c(c1)O[C@H](c1ccc(OC)c(OC)c1)C[C@@H]2NC(=O)C1(c2ccc3c(c2)OC(F)(F)O3)CC1,cell-free assay,competition with immobilised ligand,1 µM,75
COc1ncc2cc3ccccc3nc2c1C#N,cell-free assay,competition with immobilised ligand,5 µM,100
O=C(c1ccc(Nc2ncc(Cl)c(-c3ccc(Cl)s3)n2)cc1)N1CCC(N2CCCC2)CC1,binding,competition with immobilised ligand,1 µM,8
F[C@@H]1CCN(c2nccc(-c3cnn4ncccc34)n2)C1,binding,,1 µM,100
O=C(NCCCN1CCOCC1)c1ccc(Nc2nccc(-c3cc4ccccc4s3)n2)cc1,binding,competition with immobilised ligand,1 µM,47
O=S(=O)(NC1CCC(c2cc(F)ccc2F)(S(=O)(=O)c2ccc(Cl)cc2)CC1)C(F)(F)F (stereo not drawn),cell-free assay,competition with immobilised ligand,1 µM,91
C[C@@H]1CCN(c2nccc(-c3cnn4ncccc34)n2)C1,binding,,1 µM,18
CC(=O)c1c(NS(C)(=O)=O)c2cc(-c3ccc(Cl)cc3)c(-c3ccc(Cl)cc3Cl)nc2n(C)c1=O,cell-free assay,competition with immobilised ligand,1 µM,61
N[C@@H]1CCN(c2nccc(-c3cnn4ncccc34)n2)C1,binding,,1 µM,100
O=C(Nc1c[nH]nc1C(=O)NC1CCNCC1)c1cc(F)cc(F)c1,binding,competition with immobilised ligand,1 µM,100
N#CC1(c2ccccn2)CCN(Cc2cc(C(=O)N3CCCC3)c(=O)n3ccccc23)CC1,cell-free assay,competition with immobilised ligand,1 µM,100
O=C(NCCCN1CCOCC1)c1ccc(Nc2ncc(Cl)c(-c3ccc(Cl)s3)n2)cc1,binding,competition with immobilised ligand,1 µM,46
C[C@@H](c1ccc(-n2cnc3c(N)ncnc32)cc1)N1CCc2nn(C)c(Cc3ccccc3)c2C1=O,binding,competition with immobilised ligand,0.1 µM,40
C=CC(=O)N1CCC(C(=O)NCC(=O)N2CCN(c3nc(-c4cnc(N)nc4C(F)F)nc(N4CCOCC4)n3)CC2)CC1,binding,competition with immobilised ligand,1 µM,76
CN(C)c1nccc(-c2cnn3ncccc23)n1,binding,,1 µM,97
COc1cc(-c2cn(C3CCc4ccccc4N(CC(F)(F)F)C3=O)nn2)ccc1-n1ccc(C)n1 (stereo not drawn),cell-free assay,competition with immobilised ligand,1 µM,52
c1cnn2ncc(-c3ccnc(N4CCC45COC5)n3)c2c1,binding,,1 µM,52
COc1cnc(Nc2cccc(S(N)(=O)=O)c2)nc1N1CCN(c2ccccc2)C(=O)C1,binding,competition with immobilised ligand,1 µM,86
CN(CCCC(F)(F)F)c1nccc(-c2cnn3ncccc23)n1,binding,,1 µM,100
CS(=O)(=O)N1CCCC(NC(=O)[C@H](CCC2CCCCC2)NC(=O)c2ccc(CNc3ncnc4c3nnn4-c3ccccc3)cc2)C1 (stereo partly drawn),cell-free assay,competition with immobilised ligand,0.1 µM,100
